From ChEMBL document CHEMBL4622853, “Design and synthesis of novel pyrrolo[2,3-b]pyridine derivatives targeting V600EBRAF” (Bioorg Med Chem, 2020)

Legend:
[1] = test system: Serine/threonine-protein kinase B-raf (Homo sapiens), P15056 [V600E]; assay: Inhibition of human BRAF V600E mutant at 10 uM by ELISA
[2] = target: Serine/threonine-protein kinase B-raf (Homo sapiens, UniProt P15056); assay: Inhibition of human wild type BRAF at 10 uM by ELISA
Summary of the method: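 Wild-type BRAF kinase inhibition run in the same manner as the V600E-B-RAF ELISA, reported as percent inhibition at 10 µM.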

[3] = target: Serine/threonine-protein kinase B-raf (Homo sapiens, UniProt P15056, V600E); assay: Inhibition of human BRAF V600E mutant by ELISA
IGROV-1 [4] = assay: Cytotoxicity against human IGROV1 cells assessed as reduction in cell viability at 10 uM after 48 hrs by SRB assay relative to control; assay type: functional; details: IGROV-1, 48 h
SK-MEL-2 [5] = assay: Cytotoxicity against human SK-MEL-2 cells assessed as reduction in cell viability after 48 hrs by SRB assay; assay type: functional, cell-based; details: SK-MEL-2, 48 h
Summary of the method: (§1)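 Cell lines from the NCI sixty human cancer cell line panel. IC50 taken as the concentration that reduces cellular growth to 50% of untreated cells.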

HCT-116 = assay: Cytotoxicity against human HCT116 cells assessed as reduction in cell viability after 48 hrs by SRB assay; assay type: functional, cell-based; details: HCT-116, 48 h; summary of the method: as §1
Malme-3M = assay: Cytotoxicity against human MALME-3M cells assessed as reduction in cell viability after 48 hrs by SRB assay; assay type: functional, cell-based; summary of the method: as §1
NCI-H522 = assay: Cytotoxicity against human NCI-H522 cells assessed as reduction in cell viability after 48 hrs by SRB assay; assay type: functional, cell-based; details: NCI-H522, 48 h; summary of the method: as §1
K562 [6] = assay: Cytotoxicity against human K562 cells assessed as reduction in cell viability after 48 hrs by SRB assay; assay type: functional, cell-based; details: K562, 48 h; summary of the method: as §1
ACHN [7] = assay: Cytotoxicity against human ACHN cells assessed as reduction in cell viability at 10 uM after 48 hrs by SRB assay relative to control; assay type: functional
CAKI-1 [8] = assay: Cytotoxicity against human Caki1 cells assessed as reduction in cell viability at 10 uM after 48 hrs by SRB assay relative to control; assay type: functional; details: CAKI-1, 48 h
M14 [9] = assay: Cytotoxicity against human M14 cells assessed as reduction in cell viability after 48 hrs by SRB assay; assay type: functional, cell-based; details: M14, 48 h; summary of the method: as §1
SK-OV-3 [10] = assay: Cytotoxicity against human SKOV3 cells assessed as reduction in cell viability at 10 uM after 48 hrs by SRB assay relative to control; assay type: functional; details: SK-OV-3, 48 h
K562 [11] = assay: Cytotoxicity against human K562 cells assessed as reduction in cell viability at 10 uM after 48 hrs by SRB assay relative to control; assay type: functional; details: K562, 48 h
Hs-578T = assay: Cytotoxicity against human Hs 578T cells assessed as reduction in cell viability after 48 hrs by SRB assay; assay type: functional, cell-based; summary of the method: as §1
IGROV-1 [12] = assay: Cytotoxicity against human IGROV1 cells assessed as reduction in cell viability after 48 hrs by SRB assay; assay type: functional, cell-based; details: IGROV-1, 48 h; summary of the method: as §1
LOX IMVI = assay: Cytotoxicity against human LOXIMVI cells assessed as reduction in cell viability after 48 hrs by SRB assay; assay type: functional, cell-based; summary of the method: as §1
SK-MEL-2 [13] = assay: Cytotoxicity against human SK-MEL-2 cells assessed as reduction in cell viability at 10 uM after 48 hrs by SRB assay relative to control; assay type: functional; details: SK-MEL-2, 48 h
NCI-H460 = assay: Cytotoxicity against human NCI-H460 cells assessed as reduction in cell viability after 48 hrs by SRB assay; assay type: functional, cell-based; details: NCI-H460, 48 h; summary of the method: as §1
A498 = assay: Cytotoxicity against human A498 cells assessed as reduction in cell viability after 48 hrs by SRB assay; assay type: functional, cell-based; details: A498, 48 h; summary of the method: as §1
MDA-MB-231 = assay: Cytotoxicity against human MDA-MB-231 cells assessed as reduction in cell viability after 48 hrs by SRB assay; assay type: functional, cell-based; details: MDA-MB-231, 48 h; summary of the method: as §1
M14 [14] = assay: Cytotoxicity against human M14 cells assessed as reduction in cell viability at 10 uM after 48 hrs by SRB assay relative to control; assay type: functional; details: M14, 48 h
HL-60(TB) = assay: Cytotoxicity against human HL-60(TB) cells assessed as reduction in cell viability after 48 hrs by SRB assay; assay type: functional, cell-based; details: HL-60, 48 h
Summary of the method: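 Tested within the NCI sixty human cancer cell line panel. IC50 is the concentration that reduces cellular growth to 50% of untreated cells after treatment.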

CAKI-1 [15] = assay: Cytotoxicity against human Caki1 cells assessed as reduction in cell viability after 48 hrs by SRB assay; assay type: functional, cell-based; details: CAKI-1, 48 h; summary of the method: as §1
SK-OV-3 [16] = assay: Cytotoxicity against human SKOV3 cells assessed as reduction in cell viability after 48 hrs by SRB assay; assay type: functional, cell-based; details: SK-OV-3, 48 h; summary of the method: as §1
ACHN [17] = assay: Cytotoxicity against human ACHN cells assessed as reduction in cell viability after 48 hrs by SRB assay; assay type: functional, cell-based; summary of the method: as §1
DU-145 = assay: Cytotoxicity against human DU145 cells assessed as reduction in cell viability after 48 hrs by SRB assay; assay type: functional, cell-based; details: DU-145, 48 h; summary of the method: as §1

Chain of Serine/threonine-protein kinase B-raf (Homo sapiens, UniProt P15056, V600E) (P15056 2-766 V600E limits assumed): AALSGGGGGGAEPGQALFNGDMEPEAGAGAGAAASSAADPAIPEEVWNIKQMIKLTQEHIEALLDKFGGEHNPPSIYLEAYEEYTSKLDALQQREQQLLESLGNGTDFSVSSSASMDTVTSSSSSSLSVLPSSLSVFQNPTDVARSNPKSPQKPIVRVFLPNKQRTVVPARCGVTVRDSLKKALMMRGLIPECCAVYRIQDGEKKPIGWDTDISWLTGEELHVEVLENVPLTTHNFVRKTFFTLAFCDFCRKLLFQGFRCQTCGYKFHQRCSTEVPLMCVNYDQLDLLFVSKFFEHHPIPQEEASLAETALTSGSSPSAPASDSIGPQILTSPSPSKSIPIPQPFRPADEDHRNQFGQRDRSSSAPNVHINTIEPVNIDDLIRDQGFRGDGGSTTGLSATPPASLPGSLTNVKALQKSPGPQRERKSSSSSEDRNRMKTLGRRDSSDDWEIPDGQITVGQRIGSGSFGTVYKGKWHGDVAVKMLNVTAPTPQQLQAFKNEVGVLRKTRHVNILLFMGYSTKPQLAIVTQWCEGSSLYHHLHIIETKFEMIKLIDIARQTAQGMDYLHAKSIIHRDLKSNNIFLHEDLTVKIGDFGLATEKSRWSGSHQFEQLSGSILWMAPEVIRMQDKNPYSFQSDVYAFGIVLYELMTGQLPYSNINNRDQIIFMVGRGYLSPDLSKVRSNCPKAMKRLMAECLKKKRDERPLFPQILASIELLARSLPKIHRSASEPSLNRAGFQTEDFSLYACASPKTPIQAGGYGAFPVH
Chain of Serine/threonine-protein kinase B-raf (Homo sapiens, UniProt P15056) (P15056 whole entry): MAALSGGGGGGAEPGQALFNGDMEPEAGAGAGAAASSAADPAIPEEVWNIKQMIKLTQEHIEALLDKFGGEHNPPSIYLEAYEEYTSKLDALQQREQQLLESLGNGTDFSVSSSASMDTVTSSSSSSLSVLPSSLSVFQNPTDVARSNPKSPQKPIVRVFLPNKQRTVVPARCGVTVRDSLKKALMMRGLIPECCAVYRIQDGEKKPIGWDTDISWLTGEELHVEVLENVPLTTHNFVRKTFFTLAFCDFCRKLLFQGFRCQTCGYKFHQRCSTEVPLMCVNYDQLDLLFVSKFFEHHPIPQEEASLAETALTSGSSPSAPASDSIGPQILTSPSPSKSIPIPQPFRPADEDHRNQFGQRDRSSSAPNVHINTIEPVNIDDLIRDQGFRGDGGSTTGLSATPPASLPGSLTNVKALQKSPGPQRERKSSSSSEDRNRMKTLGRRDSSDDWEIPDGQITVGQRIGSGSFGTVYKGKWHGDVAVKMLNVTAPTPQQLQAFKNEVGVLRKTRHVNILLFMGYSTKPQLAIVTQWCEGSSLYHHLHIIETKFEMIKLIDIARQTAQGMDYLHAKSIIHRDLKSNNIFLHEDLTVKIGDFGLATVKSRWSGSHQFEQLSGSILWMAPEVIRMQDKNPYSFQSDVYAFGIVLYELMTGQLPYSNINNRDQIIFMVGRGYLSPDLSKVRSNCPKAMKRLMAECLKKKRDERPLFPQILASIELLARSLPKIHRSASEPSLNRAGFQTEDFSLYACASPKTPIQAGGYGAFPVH
Chain of Serine/threonine-protein kinase B-raf (Homo sapiens), P15056 [V600E] (P15056 whole entry V600E): as the sequence (P15056 whole entry) above, with V600E counted along it

`O=C(NCCCNc1nccc(-n2ccc3cccnc32)n1)c1ccc(Cl)cc1` was tested, and the inhibition [1] was 80.7% and the inhibition [2] was 72.1%.

`O=S(=O)(NCCCNc1nccc(-n2ccc3cccnc32)n1)c1cccc(C(F)(F)F)c1` showed an inhibition [1] of 96.1%, an IC50 [3] of 1.1 µM and an inhibition [2] of 86.3%.

For `O=C(Nc1ccccc1)Nc1ccc(F)c(C(=O)c2c[nH]c3ncccc23)c1F`, the inhibition [1] was 94.5% and the inhibition [2] was 86.5%.

For `O=S(=O)(NCCNc1nccc(-n2ccc3cccnc32)n1)c1ccc(F)cc1`, the inhibition [1] was 89.5% and the inhibition [2] was 55.9%.

Work on `COc1ccc(S(=O)(=O)NCCNc2nccc(-n3ccc4cccnc43)n2)cc1` yielded an inhibition [1] of 56.7% and an inhibition [2] of 39.2%.

Molecule `O=C(NCCNc1nccc(-n2ccc3cccnc32)n1)c1ccc(Cl)cc1` has an inhibition [1] of 0.16% and an inhibition [2] of -1.1%.

Molecule `O=C(NCCCNc1nccc(-n2ccc3cccnc32)n1)c1ccccc1` has an inhibition [1] of 69.4% and an inhibition [2] of 60.9%.

With `O=C(Nc1ccc(Br)cc1)Nc1ccc(F)c(C(=O)c2c[nH]c3ncc(Br)cc23)c1F` the inhibition at 10 µM (IGROV-1 [4]) was 75%, the IC50 (SK-MEL-2 [5]) was 6.02 µM and the IC50 (HCT-116) was 8.71 µM. It also gave an IC50 (Malme-3M) of 9.26 µM, an IC50 (NCI-H522) of 9.01 µM and an IC50 (K562 [6]) of 7.21 µM. It also gave an inhibition [1] of 92.3%, an inhibition at 10 µM (ACHN [7]) of 70% and an inhibition at 10 µM (CAKI-1 [8]) of 90%. The IC50 (M14 [9]) was 7.92 µM, the inhibition at 10 µM (SK-OV-3 [10]) was 87% and the inhibition at 10 µM (K562 [11]) was 65%. It also gave an IC50 (Hs-578T) of 9.36 µM, an IC50 (IGROV-1 [12]) of 5.06 µM and an IC50 (LOX IMVI) of 26.5 µM. For the same molecule, the inhibition at 10 µM (SK-MEL-2 [13]) was 85%, the IC50 (NCI-H460) was 10.5 µM and the IC50 (A498) was 11.2 µM. For the same molecule, the IC50 [3] was 0.08 µM, the inhibition [2] was 72.5% and the IC50 (MDA-MB-231) was 12.2 µM. The inhibition at 10 µM (M14 [14]) was 65%, the IC50 (HL-60(TB)) was 10.9 µM and the IC50 (CAKI-1 [15]) was 3.04 µM. For the same molecule, the IC50 (SK-OV-3 [16]) was 4.52 µM, the IC50 (ACHN [17]) was 7.62 µM and the IC50 (DU-145) was 9.62 µM.

Molecule `O=S(=O)(NCCNc1nccc(-n2ccc3cccnc32)n1)c1ccc(Br)cc1` has an inhibition [1] of 65.9% and an inhibition [2] of 44.6%.

For `Cc1ccc(C(=O)NCCCNc2nccc(-n3ccc4cccnc43)n2)cc1`, the inhibition [1] was 61.6% and the inhibition [2] was 50%.

Molecule `COc1ccc(S(=O)(=O)NCCCNc2nccc(-n3ccc4cccnc43)n2)cc1` has an inhibition [1] of 94.5%, an IC50 [3] of 0.79 µM and an inhibition [2] of 82.1%.

With `O=S(=O)(NCCCNc1nccc(-n2ccc3cccnc32)n1)c1ccccc1` the inhibition [1] was 95.5%, the IC50 [3] was 0.75 µM and the inhibition [2] was 81.4%.

With `O=C(NCCNc1nccc(-n2ccc3cccnc32)n1)C1CCCCC1` the inhibition [1] was 73.7% and the inhibition [2] was 43.4%.

`Cc1ccc(S(=O)(=O)NCCNc2nccc(-n3ccc4cccnc43)n2)cc1` gave an inhibition [1] of 41.1% and an inhibition [2] of 26.3%.

Molecule `O=S(=O)(NCCCNc1nccc(-n2ccc3cccnc32)n1)c1ccc(F)cc1` has an inhibition [1] of 95.2%, an IC50 [3] of 0.88 µM and an inhibition [2] of 79.7%.

In the case of `O=C(NCCNc1nccc(-n2ccc3cccnc32)n1)c1ccc(F)cc1`, the inhibition [1] is reported as 70% and the inhibition [2] is reported as 56.8%.

`O=C(NCCNc1nccc(-n2ccc3cccnc32)n1)c1c(F)cccc1F` gave an inhibition [1] of -1.9% and an inhibition [2] of 0.1%.

`O=S(=O)(NCCNc1nccc(-n2ccc3cccnc32)n1)c1cccc(C(F)(F)F)c1` showed an inhibition [1] of 18.1% and an inhibition [2] of 10.2%.

`O=S(=O)(NCCNc1nccc(-n2ccc3cccnc32)n1)c1ccc(Cl)cc1` showed an inhibition [1] of 63.7% and an inhibition [2] of 49.2%.
